From the array DNA melting data of Ke et al. (doi:10.1101/2024.01.08.574731) come the findings set out here.

Data set [1] in a line: folding enthalpy; higher = less favourable; fluorescence melt of hairpins on a sequencing array, two-state fit. Particulars: sodium 0.088 M. In a few lines: (§1)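 Melting temperature and folding enthalpy were obtained by bootstrapped two-state fitting. Fits used Cy3 fluorescence of library hairpins with annealed Cy3 and quencher oligos on a sequenced MiSeq flow cell, imaged in 50 mM Na-HEPES pH 8.0, 25 mM NaCl in 2.5 °C steps up to 60 °C and normalised to pre-quench Cy3 and control constructs. Four replicates were combined by inverse-variance weighting, and fitted temperatures were raised by 9.35 °C to match UV melts.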

A short description of data set [2]: melting temperature; fluorescence melt of hairpins on a sequencing array, two-state fit, raised by 9.35 °C to match UV melts. To be noted: sodium 0.088 M. In a few lines:
as §1

In the case of GCTGTGCGAAAGCCCAGC ((((.((....)).)))), the folding enthalpy in data set [1] was -28.1 kcal/mol. In addition, the Tm in data set [2] turned out to be 61.8 °C.
Regarding GCACTCGGAAACGAGTAC (.(((((....))))).), the folding enthalpy in data set [1] is -13.6 kcal/mol. The Tm in data set [2] worked out at 44.1 °C.
As for ATCCGGAAACGGAT (((((....))))), in data set [1], the folding enthalpy was -20.7 kcal/mol. The Tm in data set [2] stood at 52.8 °C.
Take GGCCGAACGAAAGTTGCC (((..(((....)))))): the folding enthalpy in data set [1] is -23.5 kcal/mol. The Tm in data set [2] came to 38.9 °C.
Take GCTTCGCGAAAGCGTAGC (((.(((....))).))): the folding enthalpy in data set [1] is -42.6 kcal/mol. For the same sequence, the Tm in data set [2] came to 55.7 °C.
Consider GGGTAACGAAAGTTCCC (((.(((....)))))), for which the folding enthalpy in data set [1] was -24.4 kcal/mol. For the same sequence, the Tm in data set [2] worked out at 50.1 °C.
On to GGACTACCGAAAGGTTCC (((..(((....)))))), for which the folding enthalpy in data set [1] was -11.2 kcal/mol. Also, the Tm in data set [2] was determined as 32.8 °C.
The corresponding values for GCCACTGGAAACAGCGGC (((.(((....))).))) are -42.6 kcal/mol and 52.9 °C.
The corresponding values for GACTCGGGAAACCGGGTC (((.(((....))).))) are -40.6 kcal/mol and 55.1 °C.
The corresponding values for GTCCACGGAAACACGGAC ((((..(....)..)))) are -18.4 kcal/mol and 37.2 °C.
For GGAGCTGCGAAAGCATCC (((..(((....)))))), in data set [1], the folding enthalpy was -9.48 kcal/mol. Further, in data set [2], the Tm came to 32.4 °C.
Regarding GCGGCTCGAAAGAGCGC (((.(((....)))))), the folding enthalpy in data set [1] was -20.1 kcal/mol. Also, in data set [2], the Tm came out at 68.8 °C.
The corresponding values for GTCCTCGAAAGAGTTGAC ((((((....)))..))) are -10.7 kcal/mol and 31.2 °C.
Turning to AGTTCGAAAGAACT (((((....))))), in data set [1], the folding enthalpy was -20.8 kcal/mol. The Tm in data set [2] was determined as 55.4 °C.
As for GATCCGCGTCGGATC ((((((...)))))), the folding enthalpy in data set [1] was -35.6 kcal/mol. In addition, the Tm in data set [2] worked out at 57.3 °C.
GATCGCGAAAGCGTCATC ((((((....)))..))): the folding enthalpy in data set [1] was -7.57 kcal/mol. Further, the Tm in data set [2] is 33.8 °C.
As for GCTCAAGGAAACCTGAGC (((((.(....).))))), the folding enthalpy in data set [1] was -35.4 kcal/mol. Further, in data set [2], the Tm came out at 46.9 °C.
For GACGGTGGAAACGCTGTC (((.(.(....).).))), the folding enthalpy in data set [1] was -22.2 kcal/mol. The Tm in data set [2] was determined as 40.9 °C.
Regarding GATCCCCCGAAAGGGATC (((..(((....)))))), in data set [1], the folding enthalpy was -30.7 kcal/mol. For the same sequence, the Tm in data set [2] worked out at 52.4 °C.
Regarding GCCTCTGGAAACAGAAGC ((.((((....)))).)), the folding enthalpy in data set [1] was -24.2 kcal/mol. Also, the Tm in data set [2] came out at 35.6 °C.
As to GATTATGGAAACGTAATC (((((.(....).))))), the folding enthalpy in data set [1] was -36.5 kcal/mol. In addition, the Tm in data set [2] was 35.6 °C.
The corresponding values for GATCTATACCTAGATC ((((((....)))))) are -34.7 kcal/mol and 43.2 °C.
The corresponding values for GCGGCCACCGC ((((...)))) are -19.6 kcal/mol and 59.5 °C.
As for GCGTGGCGAAAGCTAAGC ((.(.((....)).).)), in data set [1], the folding enthalpy is -23.3 kcal/mol. Moreover, the Tm in data set [2] came to 58.3 °C.
For the sequence GCGCGCGAAAGCGGACGC ((((((....)))..))), the folding enthalpy in data set [1] was -16.5 kcal/mol. Also, the Tm in data set [2] was found to be 64.9 °C.
GGTTGTGGAAACGCAACC (((((.(....).))))): the folding enthalpy in data set [1] is -40.7 kcal/mol. Further, the Tm in data set [2] is 54 °C.
Take GACTGACGAAAGTCTGTC (((.(((....))).))): the folding enthalpy in data set [1] is -36.7 kcal/mol. Also, the Tm in data set [2] stood at 54.9 °C.
For the sequence CGCGGAAAACTCCGCG ((((((....)))))), the folding enthalpy in data set [1] was -38.9 kcal/mol. Besides, in data set [2], the Tm stood at 62 °C.
GTAGTCACGAAAGTGTAC (((..(((....)))))): the folding enthalpy in data set [1] was -12 kcal/mol. Moreover, the Tm in data set [2] was 30.5 °C.
As to GTGTACCGAAAGGTGCAC (((.(((....))).))), in data set [1], the folding enthalpy was -34.1 kcal/mol. Further, the Tm in data set [2] was 65.2 °C.
In the case of GCATCGCGAAAGCGTGGC ((..(((....)))..)), the folding enthalpy in data set [1] is -15.8 kcal/mol. Moreover, the Tm in data set [2] came out at 54.7 °C.
As for GACCTGGAAACAGGTC ((((((....)))))), the folding enthalpy in data set [1] was -40.6 kcal/mol. Further, in data set [2], the Tm came to 61.4 °C.
As to GCCCGGCGAAAGCTTGGC (((..((....))..))), the folding enthalpy in data set [1] was -18.8 kcal/mol. Also, in data set [2], the Tm amounted to 52.4 °C.
The corresponding values for GAATACGAAAGTATCTTC ((((((....)))..))) are -28.1 kcal/mol and 46.2 °C.
On to GGACTGCGAAAGCATCC (((.(((....)))))), for which, in data set [1], the folding enthalpy is -13.5 kcal/mol. The Tm in data set [2] was determined as 41.8 °C.
In the case of GTCGAGCGAAAGCTGGAC (((.(((....))).))), in data set [1], the folding enthalpy was -28.9 kcal/mol. Besides, the Tm in data set [2] was determined as 56.1 °C.
GCGTCGCGAAAGCCGCGC (((..((....))..))): the folding enthalpy in data set [1] is -29.7 kcal/mol. In addition, the Tm in data set [2] stood at 66 °C.
